Measured values published in article PMC2820722 (Journal of the American Chemical Society, 2010).
Peptide text beside a SMILES is read from it. * marks the point of attachment. Cbz = O=C(OCc1ccccc1)*

Experiments:
[1] = tested on: proteasome with defective Ch-L subunit in yeast cell lysate; assay: Yeast cell lysate assay, defective Ch-L subunit; format: biochemical; conditions: peptide 9.25 μM; ~1 mg protein/mL lysate; λex 600 nm, λem 700 nm; Fig. 1A brown
Outline: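 Yeast cells (catalytic Thr→Ala) were harvested in log phase into 50 mM Tris-HCl pH 7.4, 1 mM EDTA, 5 mM MgCl2, drop-frozen in liquid nitrogen, cryolysed by grinding mill, and cleared (14000 rpm, 20 min, 4 °C). Protein was set equal by Bradford. The sensor was added as half the assay volume from a 2× solution, and fluorescence change was followed on a plate reader.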

[2] = tested on: 20S proteasome Ca-L active site; format: biochemical, Saccharomyces cerevisiae; conditions: 30 μM peptide 5; 100 μM Z-LLE-βna; purified 20S proteasome, Buffer A, 30 °C; λex 342 nm, λem 425 nm; Fig. 2B
[3] = tested on: 20S proteasome T-L active site; format: biochemical, Saccharomyces cerevisiae; conditions: 30 μM peptide 5; 100 μM Boc-LRR-amc; purified 20S proteasome, Buffer A, 30 °C; λex 380 nm, λem 460 nm; Fig. 2B
[4] = tested on: proteasome Ch-L catalytic subunit in yeast cell lysate (defective T-L/Ca-L); assay: Yeast cell lysate assay, double mutant strain; format: biochemical; conditions: MG132 5 μM, peptide 5 9.25 μM, Fig. 1A green
[5] = Light-driven conversion of caged probe to active probe; format: physicochemical; conditions: 349 nm pulsed UV laser; caged fluorescein derivative as reference (Fig. S-6)
Outline: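 Uncaging by 349 nm diode-pumped Q-switched UV laser (5 ns pulses, 1 kHz, […] pulse energy) of the sample in a quartz cuvette. Dose was set by the number of pulses delivered and compared against an […] (CMNB)-fluorescein reference standard.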

Ac-His-Trp-Ser-Leu-Lys(Fl)-amide [Peptide 5]
Fluorescence change of the sensor in lysate with defective Ch-L subunit [1]: barely perceptible fluorescence change
Effect of Ch-L substrate on rate of Ca-L substrate processing [2]: reduces the rate
Effect of Ch-L substrate on rate of T-L substrate processing [3]: reduces the rate

CC(C)C[C@@H](C=O)NC(=O)[C@H](CC(C)C)NC(=O)[C@H](CC(C)C)NC(=O)OCc1ccccc1 [MG132] (Cbz-Leu-Leu-Leu-aldehyde)
Effect of inhibitor on hydrolytic activity towards peptide 5 in lysate [4]: completely abolishes hydrolytic activity

Ac-His-Trp-Ser-Leu-N(DMNB)-Lys(Fl)-amide [Peptide 10]
Quantum yield for the photolytic conversion of 10 to 5 [5]: 0.08
